Calls of active or inactive are those of the source. The calls are words filed in the database; no cut-off is given here.
Key:
[1] = tested on: Trypanosoma brucei rhodesiense; experiment: Antitrypanosomal activity against Trypanosoma brucei rhodesiense STIB900 infected in NMRI mouse assessed as mean parasitemia relaps day at 5 mg/kg, ip; assay type: functional; conditions: route intraperitoneal
How it was run: (§1)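 Female NMRI mice infected ip with 2 × 10⁴ STIB900 bloodstream forms. Groups of four dosed ip daily on days 3–6 postinfection; compounds in DMSO diluted with water to 10% final DMSO. Untreated infected controls. Tail-blood parasitaemia checked on days 7 and 10, twice weekly to day 30, then weekly to day 60. Relapse day recorded for mean relapse day; cure means parasite-free survival to day 60.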

[2] = tested on: Trypanosoma brucei rhodesiense; experiment: Antitrypanosomal activity against Trypanosoma brucei rhodesiense STIB900 infected in NMRI mouse assessed as mean parasitemia relaps day at 20 mg/kg, ip; assay type: functional; conditions: route intraperitoneal
How it was run: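 Female NMRI mice were infected ip with 2 × 10⁴ STIB900 bloodstream forms, in groups of four. Compound in 10% DMSO/distilled water was given ip at 5 mg/kg daily on days 3–6 postinfection, with untreated infected controls. Tail-blood parasitaemia was checked on days 7 and 10, then twice weekly to day 30 and weekly to day 60. Relapse day was recorded for mean relapse day.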

[3] = Selectivity index, ratio of IC50 for rat L6 cells to IC50 for Trypanosoma brucei rhodesiense STIB900; assay type: toxicity, cell-based; conditions: read-out: Ratio IC50
How it was run: (§2)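 Each index is L6 IC50 divided by parasite IC50. L6 values are from the 70 h resazurin assay. T. b. rhodesiense STIB900 values are from the 70 h resazurin assay. P. falciparum K1 values are from erythrocytic-stage [³H]-hypoxanthine incorporation: 48 h drug exposure, then 24 h with label. L. donovani values are from the 72 h axenic amastigote CellTiter assay.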

L6 = experiment: Cytotoxicity against rat L6 cells after 70 hrs by alamar blue assay; assay type: cell-based; conditions: L6, 70 h
How it was run: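 Cells were exposed to serial dilutions for 70 h at 37 °C, 5% CO₂, then given resazurin for 2–3 h. IC50 came from sigmoidal curves; two independent runs in duplicate. Top concentration was 90 μg/mL, converted to μM by molecular weight.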

[4] = Selectivity index, ratio of IC50 for rat L6 cells to IC50 for Leishmania donovani MHOM/SD/62/1S-CL2D; assay type: toxicity, cell-based; conditions: read-out: Ratio IC50; how it was run: as §2
Mus musculus [5] = experiment: Toxicity in NMRI mouse infected with Trypanosoma brucei rhodesiense STIB900 assessed as survival at 5 mg/kg, ip after administered for 4 consecutive days from day 3 postinfection measured after 7 to 30 days; assay type: organism-based; design: dose 5 mg/kg, route intraperitoneal; conditions: in vivo; how it was run: as §1
[6] = tested on: Trypanosoma brucei rhodesiense; experiment: Antitrypanosomal activity against Trypanosoma brucei rhodesiense STIB900 after 70 hrs by alamar blue assay; assay type: functional, organism-based; conditions: STIB900, 70 h
Leishmania donovani = experiment: Antileishmanial activity against Leishmania donovani MHOM/SD/62/1S-CL2D; assay type: functional, organism-based
How it was run: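 Axenic amastigotes (MHOM/SD/62/1S-CL2_D) adapted from promastigotes and grown in amastigote medium at 37 °C. 6 × 10⁴ parasites per well were exposed to 2-fold serial dilutions for 72 h at 37 °C in humidified 5% CO₂. Growth was read with tetrazolium CellTiter reagent as absorbance at 490 nm. IC50 came from a four-parameter dose–response fit; duplicate determinations were averaged.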

Plasmodium falciparum = experiment: Antiplasmodial activity against chloroquine-resistant Plasmodium falciparum K1 infected in human erythrocytes after 48 hrs assessed as [3H]hypoxanthine incorporation by liquid scintillation counting; assay type: functional, organism-based
[7] = Selectivity index, ratio of IC50 for rat L6 cells to IC50 for Plasmodium falciparum K1; assay type: toxicity, cell-based; conditions: read-out: Ratio IC50; how it was run: as §2
Mus musculus [8] = experiment: Toxicity in NMRI mouse infected with Trypanosoma brucei rhodesiense STIB900 assessed as survival at 0.5 mg/kg, ip after administered for 4 consecutive days from day 3 postinfection measured after 7 to 30 days; assay type: organism-based; design: dose 0.5 mg/kg, route intraperitoneal; conditions: in vivo; how it was run: as §1
[9] = tested on: Trypanosoma brucei rhodesiense; experiment: Antitrypanosomal activity against Trypanosoma brucei rhodesiense STIB900 infected in NMRI mouse assessed as mean parasitemia relaps day at 10 mg/kg, ip; assay type: functional; conditions: route intraperitoneal
How it was run: (§3)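 Single-dose ip regimen at 10 mg/kg in female NMRI mice infected ip with 2 × 10⁴ STIB900 bloodstream forms, four mice per group. Dosing solution was DMSO diluted with water to 10% final DMSO. Tail-blood parasitaemia followed to day 60 postinfection, with relapse day recorded; untreated infected controls.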

[10] = tested on: Trypanosoma brucei rhodesiense; experiment: Antitrypanosomal activity against Trypanosoma brucei rhodesiense STIB900 infected in NMRI mouse assessed as mean parasitemia relaps day at 0.5 mg/kg, ip; assay type: functional; conditions: route intraperitoneal; how it was run: as §1
Mus musculus [11] = experiment: Toxicity in NMRI mouse infected with Trypanosoma brucei rhodesiense STIB900 assessed as survival at 1 mg/kg, ip after administered for 4 consecutive days from day 3 postinfection measured after 7 to 30 days; assay type: organism-based; design: dose 1 mg/kg, route intraperitoneal; conditions: in vivo; how it was run: as §1
[12] = tested on: Trypanosoma brucei rhodesiense; experiment: Antitrypanosomal activity against Trypanosoma brucei rhodesiense STIB900 infected in NMRI mouse assessed as mean parasitemia relaps day at 1 mg/kg, ip; assay type: functional; conditions: route intraperitoneal; how it was run: as §1
Mus musculus [13] = experiment: Toxicity in NMRI mouse infected with Trypanosoma brucei rhodesiense STIB900 assessed as survival at 8 mg/kg, ip after administered for 4 consecutive days from day 3 postinfection measured after 7 to 30 days; assay type: organism-based; design: dose 8 mg/kg, route intraperitoneal; conditions: in vivo; how it was run: as §1
Mus musculus [14] = experiment: Toxicity in NMRI mouse infected with Trypanosoma brucei rhodesiense STIB900 assessed as survival at 2 mg/kg, ip after administered for 4 consecutive days from day 3 postinfection measured after 7 to 30 days; assay type: organism-based; design: dose 2 mg/kg, route intraperitoneal; conditions: in vivo; how it was run: as §1
Mus musculus [15] = experiment: Toxicity in NMRI mouse infected with Trypanosoma brucei rhodesiense STIB900 assessed as survival at 10 mg/kg, ip after administered 1 day postinfection measured after 7 to 30 days; assay type: organism-based; design: dose 10 mg/kg, route intraperitoneal; conditions: in vivo; how it was run: as §3
Plasmodium berghei = experiment: Antiplasmodial activity against Plasmodium berghei infected in mice (Mus musculus) assessed as inhibition of parasitaemia at 30 mg/kg, subcutaneous for 4 days; assay type: functional, organism-based; design: dose 30 mg/kg
How it was run: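 P. berghei mouse model. Compound was given subcutaneously at 30 mg/kg daily for four days. The read-out was blood parasite count. For in vivo use, compounds were dissolved in DMSO and diluted with distilled water to 10% DMSO final.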

Structure (SMILES) | Activity [1] | Activity [2] | selectivity ratio [3] | IC50 (L6) | selectivity ratio [4] | Activity (Mus musculus [5]) | IC50 [6] | IC50 (Leishmania donovani) | IC50 (Plasmodium falciparum) | selectivity ratio [7] | Activity (Mus musculus [8]) | Activity [9] | Activity [10] | Activity (Mus musculus [11]) | Activity [12] | Activity (Mus musculus [13]) | Activity (Mus musculus [14]) | Activity (Mus musculus [15]) | Activity (Plasmodium berghei)
N=C(N)c1ccc(OCCCCCOc2ccc(C(=N)N)cc2)cc1 [PENTAMIDINE] | 20 days | 26 days | – | – | – | – | – | – | – | – | – | – | – | – | – | – | – | – | –
Cl.Cl.N=C(N)c1cccc(-n2cc(-c3cc(C(=N)N)ccc3O)nn2)c1 | 14.75 days | – | > 782 | > 136000 nM | > 7 | Toxic | 174 nM | 20000 nM | 36 nM | > 3780 | – | – | – | – | – | – | – | – | –
Cl.Cl.N=C(N)c1ccc(-c2cn(-c3ccc(C(=N)N)cc3)nn2)cc1 | – | – | 2020 | 8100 nM | < 1 | Non-toxic | 4 nM | 9100 nM | 2 nM | 4050 | Toxic | 27 days | 25.5 days | Non-toxic | – | – | – | – | –
COc1cc(C(=N)N)ccc1-n1cc(-c2cccc(C(=N)N)c2)nn1.Cl.Cl | 13 days | – | > 17500 | > 192000 nM | > 6 | Toxic | 11 nM | 33000 nM | 25 nM | > 7680 | – | – | – | – | – | – | – | – | –
COc1cc(C(=N)N)ccc1-n1cc(-c2ccc(C(=N)N)cc2)nn1.Cl.Cl | 34 days | – | > 4820 | > 183000 nM | – | Toxic | 38 nM | > 40000 nM | 9 nM | > 20300 | – | – | – | – | – | – | – | – | –
Nc1nc(N)nc(Nc2ccc([As]3SCC(CO)S3)cc2)n1 (stereo unspecified) [MELARSOPROL] | – | – | – | – | – | – | – | – | – | – | – | – | – | – | 20 days | Non-toxic | Non-toxic | – | –
COc1cc(C(=N)N)ccc1-c1cn(-c2cccc(C(=N)N)c2)nn1.Cl.Cl | – | – | 32800 | 164000 nM | 15 | Non-toxic | 5 nM | 11000 nM | 7 nM | 23400 | – | 23.5 days | – | Toxic | 9.5 days | – | – | Toxic | –
CC(C)NC(=N)c1ccc(-n2cc(-c3cc(C(=N)NC(C)C)ccc3O)nn2)cc1.Cl | 28.75 days | – | > 1540 | > 179000 nM | – | Toxic | 116 nM | > 100000 nM | 28 nM | > 6390 | – | – | – | – | – | – | – | – | –
Cl.Cl.c1cc(-c2cn(-c3ccc(C4=NCCN4)cc3)nn2)ccc1C1=NCCN1 | 8 days | – | 1910 | 101000 nM | – | Toxic | 53 nM | > 100000 nM | 2 nM | 50500 | – | – | – | – | – | – | – | – | –
COc1ccc(C(=N)N)cc1-n1cc(-c2cccc(C(=N)N)c2)nn1.Cl.Cl | 17 days | – | > 4770 | > 224000 nM | – | Toxic | 47 nM | > 100000 nM | 28 nM | > 8000 | – | – | – | – | – | – | – | – | –
Cl.Cl.N=C(N)c1cccc(-c2cn(-c3cccc(C(=N)N)c3)nn2)c1 | 10 days | – | 2640 | 219000 nM | 5 | Toxic | 83 nM | 48000 nM | 21 nM | 10400 | – | – | – | – | – | – | – | – | –
Cl.Cl.Oc1ccc(C2=NCCN2)cc1-c1cn(-c2ccc(C3=NCCN3)cc2)nn1 | 10.75 days | – | > 4420 | > 190000 nM | > 4 | Toxic | 43 nM | 43000 nM | 9 nM | > 21100 | – | – | – | – | – | – | – | – | –
Cl.Cl.Oc1cc(C2=NCCN2)ccc1-c1cn(-c2ccc(C3=NCCN3)cc2)nn1 | 10 days | – | > 5000 | > 190000 nM | > 8 | Toxic | 38 nM | 24000 nM | 0.6 nM | > 317000 | – | – | – | – | – | – | – | – | inactive
Cl.Cl.N=C(N)c1ccc(-n2cc(-c3ccc(C(=N)N)cc3O)nn2)cc1 | – | – | 3080 | 49300 nM | 11 | Non-toxic | 16 nM | 4300 nM | 2 nM | 24600 | – | – | – | – | – | – | – | – | –
COc1ccc(C2=NCCN2)cc1-c1cn(-c2cccc(C3=NCCN3)c2)nn1.Cl.Cl | – | – | > 29300 | > 176000 nM | > 36 | Non-toxic | 6 nM | 4900 nM | 14 nM | > 12600 | – | 14 days | – | Toxic | 12 days | – | – | – | –
